This sample holds only a part of the variants without activity.
B1: tRNA (parent)
chain: GUUCCGUUGGCGUAAUGGUAACGCGUCUCCCUCCUAAGGAGAAGACUGCGGGUUCGAGUCCCGUACGGAACG

Variants of: B1
Test: yeast fitness relative to wild type (ratio to wild type); higher = fitter; tRNA-Arg(CCU), competitive growth, 37 C, YPD
How it was run: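 Variants of the tRNA-Arg(CCU) gene, chemically synthesised with a 3% per-site mutation rate at 69 sites, were placed at the native genomic locus in Saccharomyces cerevisiae. The pooled strains were competed in YPD at 37°C for 24 hours in six parallel replicates. Gene amplicons from the start population and from each end population were read by 100-nucleotide paired-end sequencing. Darwinian fitness relative to wild type came from changes in genotype frequencies; genotypes needed ≥ 100 starting reads, and estimates < 0.5 were set to 0.5.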

Question: For G17C A42G A70G, which yeast fitness is on record?
Answer: ≤ 0.5

Question: Which yeast fitness does the source give for G17C A40G G41A G56C here?
Answer: ≤ 0.5

Question: With U16G G23C U35C G63A as the variant, how does the yeast fitness read?
Answer: ≤ 0.5

Question: For U16C G44C C66U, which yeast fitness is on record?
Answer: ≤ 0.5

Question: For G17A A42C A70C, which yeast fitness is on record?
Answer: 0.688

Question: Which yeast fitness does the source give for G17A U59C here?
Answer: 0.62

Question: Which yeast fitness does the source give for U16C G56A G68A here?
Answer: 0.69

Question: Which yeast fitness does the source give for U16C U35C A57C here?
Answer: 0.532

Question: Which yeast fitness does the source give for G17A C34U C46G A65U here?
Answer: ≤ 0.5

Question: Which yeast fitness does the source give for G17A A57U here?
Answer: 0.644

Question: Which yeast fitness does the source give for G17A A43G A45G C62G here?
Answer: ≤ 0.5

Question: With G17A A42G U64A as the variant, how does the yeast fitness read?
Answer: 0.58

Question: With G17A C62U A69U as the variant, how does the yeast fitness read?
Answer: 0.587

Question: Which yeast fitness does the source give for G17C C22U C30U A37U here?
Answer: ≤ 0.5

Question: With G17A A20C G44C as the variant, how does the yeast fitness read?
Answer: 0.617

Question: Which yeast fitness does the source give for U16C U32G G56C G68A here?
Answer: ≤ 0.5

Question: For G17A U28G C30G A40C A42U, which yeast fitness is on record?
Answer: ≤ 0.5

Question: For U16C G17A C34U A42U U64A G68U, which yeast fitness is on record?
Answer: ≤ 0.5

Question: For U16G C46U A65C, which yeast fitness is on record?
Answer: 1.13

Question: With U16C U54A as the variant, how does the yeast fitness read?
Answer: 0.685

Question: With U16C G52A G56C as the variant, how does the yeast fitness read?
Answer: ≤ 0.5

Question: For G17A C33A A37U A57G, which yeast fitness is on record?
Answer: ≤ 0.5

Question: Which yeast fitness does the source give for G17A C30G C61G here?
Answer: ≤ 0.5

Question: Which yeast fitness does the source give for U16G C61U C66G here?
Answer: 0.569

Question: For G17A C55U C62U, which yeast fitness is on record?
Answer: ≤ 0.5

Question: Which yeast fitness does the source give for U16C G25U U32C A69C here?
Answer: ≤ 0.5

Question: For G17C C22A U28C A40G A45C C66G A69U, which yeast fitness is on record?
Answer: ≤ 0.5

Question: For G17A C22U U32A C34U A37G A40U C62A G63A, which yeast fitness is on record?
Answer: 0.512

Question: Which yeast fitness does the source give for G17A U32C A40G A70G here?
Answer: ≤ 0.5

Question: Which yeast fitness does the source give for G17A A20G C34U C55G here?
Answer: ≤ 0.5

Question: Which yeast fitness does the source give for U16C G25A C27A C29U G44A C55A here?
Answer: ≤ 0.5

Question: For U16G G44C, which yeast fitness is on record?
Answer: 0.912

Question: For G17C A20C G52C, which yeast fitness is on record?
Answer: ≤ 0.5

Question: With G17A C24A C49U as the variant, how does the yeast fitness read?
Answer: ≤ 0.5

Question: Which yeast fitness does the source give for U16G C27G here?
Answer: 0.639

Question: For U16G C22G A65U, which yeast fitness is on record?
Answer: 0.722

Question: With G17A G23C C33G C46A C66A as the variant, how does the yeast fitness read?
Answer: ≤ 0.5

Question: For U16C U32C G39C, which yeast fitness is on record?
Answer: ≤ 0.5

Question: With G17A C22U C27A C30G C49A as the variant, how does the yeast fitness read?
Answer: ≤ 0.5

Question: With G17C C24A as the variant, how does the yeast fitness read?
Answer: 0.56

Question: With G17A C22G C27A A45U G56C G63C G67C as the variant, how does the yeast fitness read?
Answer: ≤ 0.5

Question: With U16G C30A G51C G56C C62G as the variant, how does the yeast fitness read?
Answer: 0.65

Question: Which yeast fitness does the source give for G17A C61A G63A G67A here?
Answer: 0.542

Question: With G17C A20U G52C as the variant, how does the yeast fitness read?
Answer: ≤ 0.5

Question: With U16C G48C A57C as the variant, how does the yeast fitness read?
Answer: ≤ 0.5

Question: With G17A A37U U47A G68C as the variant, how does the yeast fitness read?
Answer: 0.645

Question: For G17C A42C C55U, which yeast fitness is on record?
Answer: ≤ 0.5

Question: With U16G C30U A65U as the variant, how does the yeast fitness read?
Answer: ≤ 0.5

Question: Which yeast fitness does the source give for G17A A20C G25A C66A G68C here?
Answer: ≤ 0.5

Question: Which yeast fitness does the source give for U16G G51A here?
Answer: 0.783

Question: For G17A A37C A69C, which yeast fitness is on record?
Answer: 0.648

Question: With G17A A20G A36C A37C U53G A70C as the variant, how does the yeast fitness read?
Answer: ≤ 0.5

Question: With G17A G56C G58C G68A as the variant, how does the yeast fitness read?
Answer: ≤ 0.5

Question: Which yeast fitness does the source give for G17A C29U here?
Answer: 0.832

Question: Which yeast fitness does the source give for U16G C61U here?
Answer: 0.75

Question: For G17A A45G, which yeast fitness is on record?
Answer: 0.875

Question: For U16G C60G, which yeast fitness is on record?
Answer: 0.658

Question: Which yeast fitness does the source give for U16C U26A A43U C62U here?
Answer: ≤ 0.5

Question: Which yeast fitness does the source give for G17A A36G C66U here?
Answer: 0.65

Question: With G17A C33U as the variant, how does the yeast fitness read?
Answer: 0.607

Question: With G17A C22U C27A C30G C66G as the variant, how does the yeast fitness read?
Answer: ≤ 0.5

Question: With G17A C30A A57U G58A as the variant, how does the yeast fitness read?
Answer: ≤ 0.5

Question: Which yeast fitness does the source give for G17A C22U U28C U54G A57C C62U here?
Answer: 0.535

Question: With U16C G25C C34U as the variant, how does the yeast fitness read?
Answer: 0.544

Question: With G17C A42C as the variant, how does the yeast fitness read?
Answer: 0.618

Question: Which yeast fitness does the source give for G17A A20G C27G A36C U47A G68A here?
Answer: ≤ 0.5

Question: With G17A C22A A45C G67C as the variant, how does the yeast fitness read?
Answer: ≤ 0.5

Question: For G17A U26C, which yeast fitness is on record?
Answer: 0.784

Question: For G17A G48C C62A, which yeast fitness is on record?
Answer: 0.549

Question: With G17A C27G C46G A65G as the variant, how does the yeast fitness read?
Answer: ≤ 0.5

Question: Which yeast fitness does the source give for G17A U28C A42C C62U A70U here?
Answer: ≤ 0.5

Question: Which yeast fitness does the source give for G17A C61G G68A here?
Answer: ≤ 0.5

Question: Which yeast fitness does the source give for U16C G18A C24G A45U U59G G68C here?
Answer: 0.537

Question: Which yeast fitness does the source give for U16C U47C here?
Answer: 0.899

Question: Which yeast fitness does the source give for U16G G17C A43U G52C here?
Answer: ≤ 0.5

Question: With G17C A21G U26G as the variant, how does the yeast fitness read?
Answer: ≤ 0.5

Question: For G17A U19A G23A C31U C34A G48C C62U, which yeast fitness is on record?
Answer: ≤ 0.5

Question: For G17C C22A C31G C55G A70U, which yeast fitness is on record?
Answer: 0.527

Question: Which yeast fitness does the source give for G17A A20G C30A here?
Answer: 0.628

Question: Which yeast fitness does the source give for U16G G52A here?
Answer: 0.668

Question: With G17A C30U A57C A69C as the variant, how does the yeast fitness read?
Answer: 0.688

Question: For G17A G58A, which yeast fitness is on record?
Answer: 0.794

Question: For U16C G25A U28C G52C, which yeast fitness is on record?
Answer: ≤ 0.5

Question: Which yeast fitness does the source give for G17A U54A A70G here?
Answer: ≤ 0.5

Source: the RNAGym collection of RNA variant scans (doi:10.1126/science.aae0568)
